Out of some 120,000 compounds screened, about 20 (0.02%) were called active.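 The calls were made as follows: active = inhibition above 30.3% in the primary screen of four-compound pools, then above 30% when the compound was retested; inconclusive = passed the primary limit but could not be retested; inactive = the rest.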 For the sample, actives were picked, then their nearest neighbours and some compounds at random.
Test: Candida albicans biofilm persister killing – 4-compound mixtures, primary screen (AID 1242);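 also: compounds exposed to preformed 24 h biofilms for 48 h; 0% = untreated biofilm control and 100% = clotrimazole plus chlorhexidine kill blank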
Conditions: C. albicans biofilm persisters + clotrimazole, fluorescence viability, primary screen in compound mixtures, stronger effect = higher value
In short: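 Assay system: C. albicans biofilms / Medium: RPMI/MOPS medium, pH 7.0 / Schedule: biofilm formation 24 h, compound exposure 48 h, 37 °C / Measured by: Alamar Blue fluorescence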

[1] = measured here: individual compound retest, at 61 µM

For `COc1ccc(C)cc1NC(=O)NCc1ccccn1`, which inhibition (at 7.6 µM unless noted) is on record?
Its inhibition is 16.2% (inactive).

Which inhibition (at 7.6 µM unless noted) does the source give for `CC(/C=C/c1ccco1)=N/NC(=O)C1COc2ccccc2O1` (stereo not given) here?
The inhibition was 16.1% (inactive).

For `COc1ccc(-n2c(C)nn(CC3CC3)c2=O)cc1`, which inhibition (at 7.6 µM unless noted) is on record?
Its inhibition is -10.4% (inactive).

Which inhibition (at 7.6 µM unless noted) does the source give for `Cc1ccnc2nc(C(=O)OCC(=O)N(CC(C)C)CC(C)C)nn12` here?
The inhibition was 6.65% (inactive).

For `CNC(=S)N1CCC(NC(=O)C(Cc2ccc(F)cc2)NC(C)=O)CC1` (stereo not given), which inhibition (at 7.6 µM unless noted) is on record?
The inhibition was 5.74% (inactive).

Which inhibition (at 7.6 µM unless noted) does the source give for `COc1ccc(CC(=O)NCc2nnc(SCC(=O)Nc3nccs3)n2C)cc1` here?
Its inhibition is 7.45% (inactive).

Which inhibition (at 7.6 µM unless noted) does the source give for `CCOC(=O)CN/C=C(\C#N)c1ccc(F)cc1` here?
The inhibition was 12.8% (inactive).

With `O=C(Nc1ccc(Cl)cc1)/C(=C1\CCCN1)[N+](=O)[O-]` as the compound, how does the inhibition (at 7.6 µM unless noted) read?
Its inhibition is 18.1% (inactive).

Which inhibition (at 7.6 µM unless noted) does the source give for `O=C(CSc1nnc(SCc2ccc(F)cc2)s1)Nc1ccc(C(=O)O)cc1` here?
The inhibition was 12.3% (inactive).

For `COC(=O)c1nn(-c2cccc(Cl)c2)ccc1=O`, which inhibition (at 7.6 µM unless noted) is on record?
Its inhibition is 12.6% (inactive).

For `CCOC(=O)CCNC(=O)N1CCCC(C(=O)c2ccccc2SC)C1` (stereo not given), which inhibition (at 7.6 µM unless noted) is on record?
The inhibition was 27% (inactive).

For `CN1C=CC=C/C1=C1\SC(=S)N(Cc2ccccc2)C1=O`, which inhibition (at 7.6 µM unless noted) is on record?
Its inhibition is 20.5% (inactive).

With `COCCN1C2=C(COC(C)(C)C2)C(=S)NC1c1ccccc1` (stereo not given) as the compound, how does the inhibition (at 7.6 µM unless noted) read?
The inhibition was 14% (inactive).

With `CC(=O)NCC(=O)N1CCCC(C(=O)c2ccc3c4c(cccc24)CC3)C1` (stereo not given) as the compound, how does the inhibition (at 7.6 µM unless noted) read?
The inhibition was 0.67% (inactive).

For `CC(=O)NC(NC(=S)Nc1c(C)n(C)n(-c2ccccc2)c1=O)C(Cl)(Cl)Cl` (stereo not given), which inhibition (at 7.6 µM unless noted) is on record?
The inhibition was 12% (inactive).

Which inhibition (at 7.6 µM unless noted) does the source give for `COc1ccc(/C=C/CN2CCCC(C(=O)c3cc(F)ccc3F)C2)cc1` (stereo not given) here?
The inhibition was 8.39% (inactive).

With `C/C=N/N(c1ccccc1)c1ccccc1` as the compound, how does the inhibition (at 7.6 µM unless noted) read?
The inhibition was 26.1% (inactive).

For `O=C(Nc1ccccc1C(=O)O)c1cc(S(=O)(=O)N2CCCCC2)cs1`, which inhibition (at 7.6 µM unless noted) is on record?
The inhibition was -7.15% (inactive).

Which inhibition (at 7.6 µM unless noted) does the source give for `O=C(Nc1ccc(S(=O)(=O)Nc2nccs2)cc1)c1cc(=O)[nH]c2ccccc12` here?
The inhibition was 21.7% (inactive).

With `O=C(Cc1ccc(Cl)cc1)NCc1nc(-c2ccccc2)no1` as the compound, how does the inhibition (at 7.6 µM unless noted) read?
Its inhibition is 11.6% (inactive).

With `COC(=O)C1=C(C(=O)OC)C(c2cc([N+](=O)[O-])ccc2O)c2sc(=O)[nH]c2S1` (stereo not given) as the compound, how does the inhibition (at 7.6 µM unless noted) read?
Its inhibition is 12.9% (inactive).

Which inhibition (at 7.6 µM unless noted) does the source give for `COc1ccc(C2CC(c3cccs3)=NN2C(=O)CSc2nnc(N)s2)cc1OC` (stereo not given) here?
The inhibition was 2.04% (inactive).

For `Cc1ccc(Cl)cc1NC(=O)COC(=O)CC(C)(C)C`, which inhibition (at 7.6 µM unless noted) is on record?
The inhibition was 18.1% (inactive).

For `CC(C)(C)OC(=O)NCCCCCC(=O)N/N=C/c1coc2ccccc2c1=O`, which inhibition (at 7.6 µM unless noted) is on record?
The inhibition was 21.8% (inactive).

Which inhibition (at 7.6 µM unless noted) does the source give for `CCC(C)(C)NC(=O)CN(Cc1cccs1)C(=O)CNS(=O)(=O)c1ccc(F)cc1` here?
Its inhibition is 7.21% (inactive).

For `COc1cccc2c(N/N=C/c3ccco3)cc(C)nc12`, which inhibition (at 7.6 µM unless noted) is on record?
Its inhibition is 8.66% (inactive).

For `COc1cccc(C2Nc3cccc4cccc(c34)N2)c1`, which inhibition (at 7.6 µM unless noted) is on record?
Its inhibition is 25.2% (inactive).

With `O=C(NC1CCCCC1)c1cc(C2CC2)on1` as the compound, how does the inhibition (at 7.6 µM unless noted) read?
The inhibition was 7.38% (inactive).

With `CCCCC(NC(=O)c1cccc(Br)c1)C(=O)O` (stereo not given) as the compound, how does the inhibition (at 7.6 µM unless noted) read?
Its inhibition is 22.6% (inactive).

With `CCOC(=O)c1cc(-c2ccc(F)cc2)n(CC(=O)NCc2ccccn2)c1C` as the compound, how does the inhibition (at 7.6 µM unless noted) read?
Its inhibition is 14% (inactive).

For `CCN1/C(=C/c2ccc3ccc(C)cc3[n+]2CC)Sc2ccccc21`, which inhibition (at 7.6 µM unless noted) is on record?
Its inhibition is 9.78% (inactive).

Which inhibition (at 7.6 µM) does the source give for `CCN1/C(=C\c2ccc3ccccc3[n+]2CC)Sc2cc(C)ccc21` here?
Its inhibition is 31.3% (active).

And the inhibition [1]?
The inhibition was 72.3%.

For `CCC(=O)/C=C1\Sc2ccccc2N1CC`, which inhibition (at 7.6 µM unless noted) is on record?
Its inhibition is 17% (inactive).

Which inhibition (at 7.6 µM unless noted) does the source give for `C#CCNc1ccc(C(=O)OCC)cc1` here?
The inhibition was 15.4% (inactive).

With `CC1CC(C)CN(CCC(=O)Nc2ccc3c(c2)CCC3)C1` (stereo not given) as the compound, how does the inhibition (at 7.6 µM unless noted) read?
Its inhibition is 16.6% (inactive).

For `C=CCN1CC(C)/C(=N\O)CC1C` (stereo not given), which inhibition (at 7.6 µM unless noted) is on record?
Its inhibition is 26.7% (inactive).

For `O=C(NCCCN1CCOCC1)c1ccccc1NS(=O)(=O)c1ccc(Br)cc1`, which inhibition (at 7.6 µM unless noted) is on record?
The inhibition was 20.1% (inactive).

With `CC(OC(=O)c1ccccc1OCc1ccc(Cl)cc1)C(N)=O` (stereo not given) as the compound, how does the inhibition (at 7.6 µM unless noted) read?
The inhibition was 9.56% (inactive).

For `COc1ccc(NC(=O)CSc2nc(C)cs2)cc1`, which inhibition (at 7.6 µM unless noted) is on record?
The inhibition was -9.15% (inactive).

For `Cc1ccc2cc(/C=N/NC(=O)[C@@H]3CCCN3)c(Cl)nc2c1`, which inhibition (at 7.6 µM) is on record?
The inhibition was 36% (inactive).

What about the inhibition [1] of the same compound?
The inhibition was -44.1%.

For `COc1ccc(C(=O)N/N=C(\C)CC(=O)Nc2ccc(Cl)cn2)cc1`, which inhibition (at 7.6 µM unless noted) is on record?
The inhibition was 14.5% (inactive).

With `CC(C)Cc1nc(Cl)c(C#N)c2c1CCC2` as the compound, how does the inhibition (at 7.6 µM unless noted) read?
The inhibition was 20.6% (inactive).

Which inhibition (at 7.6 µM unless noted) does the source give for `Cc1nc(N)[nH]c(=O)c1Oc1cccc(C(F)(F)F)c1` here?
Its inhibition is 25.2% (inactive).

With `CCn1ccnc1CN1CCCC(C(=O)c2ccc3c4c(cccc24)CC3)C1` (stereo not given) as the compound, how does the inhibition (at 7.6 µM unless noted) read?
The inhibition was 13.8% (inactive).

Which inhibition (at 7.6 µM unless noted) does the source give for `CC(=O)Nc1ccc(S(=O)(=O)Nc2nccc(/C=C/c3ccccc3F)n2)cc1` here?
The inhibition was 25.1% (inactive).

For `COc1ccc(CCNC(=O)C(=O)NCc2ccccc2C)cc1OC`, which inhibition (at 7.6 µM unless noted) is on record?
The inhibition was 25.3% (inactive).

Which inhibition (at 7.6 µM unless noted) does the source give for `COCCNc1nc(-c2ccccc2)nc2c1oc1ccccc12` here?
The inhibition was 17.2% (inactive).

For `O=C(NCC1CCCO1)c1ccccc1-c1nc(-c2ccccc2Cl)no1` (stereo not given), which inhibition (at 7.6 µM unless noted) is on record?
Its inhibition is 16.1% (inactive).

For `Cc1cc(NC(=O)CSCc2ccccc2C)no1`, which inhibition (at 7.6 µM unless noted) is on record?
Its inhibition is 13.5% (inactive).

With `O=C(NCCCN1CCOCC1)c1ccc([N+](=O)[O-])cc1[N+](=O)[O-]` as the compound, how does the inhibition (at 7.6 µM unless noted) read?
The inhibition was 15.2% (inactive).

For `O=C(NCCN1CCOCC1)Nc1cccc(Cl)c1`, which inhibition (at 7.6 µM unless noted) is on record?
Its inhibition is 20.6% (inactive).

With `O=C(CCC(=O)N1CCCC1)Nc1ccc([N+](=O)[O-])cc1` as the compound, how does the inhibition (at 7.6 µM unless noted) read?
Its inhibition is 11.9% (inactive).

Which inhibition (at 7.6 µM unless noted) does the source give for `COc1ccc(Cn2c(O)c(/C=C3/C=CC=N3)c(=O)[nH]c2=O)cc1` here?
The inhibition was 11.9% (inactive).
